{"source": "ChEMBL document CHEMBL5705905", "about": "“Pharmacological targeting of kinases MST1 and MST2 augments tissue repair and regeneration” (Sci Transl Med, 2016)", "key": {"[1]": {"biological_target": "TGF-beta receptor type-1 (Homo sapiens) (UniProt P36897)", "assay": "Inhibition of TGFBR1 (unknown origin) assessed as remaining activity at 1 uM by Kinome scan method relative to control"}, "[2]": {"biological_target": "Tyrosine-protein kinase receptor TYRO3 (Homo sapiens) (UniProt Q06418)", "assay": "Inhibition of TYRO3 (unknown origin) assessed as remaining activity at 1 uM by Kinome scan method relative to control"}, "[3]": {"assay": "Acute toxicity in wild-type mouse assessed as ratio of liver weight to body weight at 1 mg/kg,ip administrated daily for 2 months and after 2 weeks drug withdrawal", "type": "organism-based", "conditions": "in vivo, 1460 h", "how_it_was_run": "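Liver/body weight ratio in wild-type mice after 1 mg/kg i.p. daily for 2 months, or after a further 2 weeks off drug. n = 6; means ± SD, Student's t test. Vehicle was 0.1% citric acid aqueous solution with 20% Kolliphor HS 15.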"}, "[4]": {"biological_target": "Cyclin-dependent kinase 11A (Homo sapiens) (UniProt Q9UQ88)", "sequence (Q9UQ88 whole entry)": "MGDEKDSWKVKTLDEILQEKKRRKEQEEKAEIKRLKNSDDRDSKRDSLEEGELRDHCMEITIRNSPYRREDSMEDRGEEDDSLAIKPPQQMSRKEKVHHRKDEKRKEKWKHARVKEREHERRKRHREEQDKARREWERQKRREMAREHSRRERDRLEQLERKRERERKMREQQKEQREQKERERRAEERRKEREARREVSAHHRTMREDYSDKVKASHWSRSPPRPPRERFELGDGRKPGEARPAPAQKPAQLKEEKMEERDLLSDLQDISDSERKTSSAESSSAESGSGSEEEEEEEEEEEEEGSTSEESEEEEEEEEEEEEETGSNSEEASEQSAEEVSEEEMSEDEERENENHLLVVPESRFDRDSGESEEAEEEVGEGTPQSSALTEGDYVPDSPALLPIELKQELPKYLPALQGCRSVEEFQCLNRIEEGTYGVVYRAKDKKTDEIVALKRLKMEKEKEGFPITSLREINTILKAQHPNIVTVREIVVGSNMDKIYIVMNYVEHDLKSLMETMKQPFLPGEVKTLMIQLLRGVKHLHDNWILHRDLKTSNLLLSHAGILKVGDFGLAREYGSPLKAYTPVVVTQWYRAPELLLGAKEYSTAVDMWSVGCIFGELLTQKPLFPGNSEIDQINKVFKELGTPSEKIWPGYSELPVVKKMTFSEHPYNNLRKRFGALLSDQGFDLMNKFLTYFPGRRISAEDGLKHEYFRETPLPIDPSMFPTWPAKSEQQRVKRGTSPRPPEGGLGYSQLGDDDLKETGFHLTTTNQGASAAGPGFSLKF", "assay": "Inhibition of CDC2L2 (unknown origin) assessed as remaining activity at 1 uM by Kinome scan method relative to control", "how_it_was_run": "(§1)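 Active-site-dependent competition-binding profiling (KINOMEscan) at 1 μM against a 468-kinase panel; compound supplied from a 10 mM DMSO stock. Read-out is ctrl% = (test signal − positive control signal)/(negative control signal − positive control signal) × 100. DMSO is the negative control (100%) and a control compound the positive control (0%). Lower ctrl% means tighter binding.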"}, "[5]": {"biological_target": "T1, Phosphatidylinositol 4-phosphate 5-kinase type-1 gamma (Homo sapiens, UniProt O60331)", "T1 sequence (O60331 whole entry)": "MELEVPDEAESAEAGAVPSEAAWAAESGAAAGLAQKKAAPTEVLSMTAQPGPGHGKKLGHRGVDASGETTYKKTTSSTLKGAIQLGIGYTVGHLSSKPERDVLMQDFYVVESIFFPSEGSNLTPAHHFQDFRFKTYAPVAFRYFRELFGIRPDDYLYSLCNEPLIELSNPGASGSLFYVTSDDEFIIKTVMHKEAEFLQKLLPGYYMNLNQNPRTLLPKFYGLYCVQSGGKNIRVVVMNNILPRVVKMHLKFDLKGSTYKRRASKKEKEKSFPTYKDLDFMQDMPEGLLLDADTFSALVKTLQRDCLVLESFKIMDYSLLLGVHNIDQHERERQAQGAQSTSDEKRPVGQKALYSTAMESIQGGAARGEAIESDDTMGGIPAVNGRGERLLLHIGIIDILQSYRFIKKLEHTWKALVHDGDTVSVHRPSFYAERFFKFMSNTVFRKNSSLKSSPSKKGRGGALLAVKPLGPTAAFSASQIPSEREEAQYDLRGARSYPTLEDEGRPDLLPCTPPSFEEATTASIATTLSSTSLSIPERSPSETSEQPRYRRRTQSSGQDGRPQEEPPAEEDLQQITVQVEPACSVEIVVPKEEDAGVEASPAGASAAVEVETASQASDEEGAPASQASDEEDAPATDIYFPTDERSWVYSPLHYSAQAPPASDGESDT", "assay": "Inhibition of PIP5K1C (unknown origin) in presence of ATP by enzymatic assay"}, "HepG2": {"test_system": "HepG2", "assay": "Inhibition of Flag-tagged MST1 Y101F mutant (unknown origin) in human HepG2 cells assessed as MOB1 phosphorylation level at 0.3 to 10 uM by immunoblot analysis", "type": "cell-based", "conditions": "dose 0.3-10 µM"}, "Mus musculus": {"test_system": "Mus musculus", "assay": "Protection against APAP induced liver injury in mouse assessed as decrease in ALT level at 1 mg/kg, ip administered at 2.5 hrs in the presence of NAC", "type": "functional, organism-based", "conditions": "Serum"}, "[6]": {"biological_target": "Beta-adrenergic receptor kinase 1 (Homo sapiens) (UniProt P25098)", "assay": "Inhibition of GRK2 (unknown origin) assessed as remaining activity at 1 uM by Kinome scan method relative to control"}, "[7]": {"biological_target": "cAMP-dependent protein kinase catalytic subunit alpha (Homo sapiens) (UniProt P17612)", "assay": "Inhibition of PKAC-alpha (unknown origin) assessed as remaining activity at 1 uM by Kinome scan method relative to control"}, "[8]": {"biological_target": "Myosin-IIIa (Homo sapiens) (UniProt Q8NEV4)", "assay": "Inhibition of MYO3A (unknown origin) assessed as remaining activity at 1 uM by Kinome scan method relative to control"}, "[9]": {"biological_target": "Serine/threonine-protein kinase PAK 4 (Homo sapiens) (UniProt O96013)", "sequence (O96013 whole entry, looked up)": "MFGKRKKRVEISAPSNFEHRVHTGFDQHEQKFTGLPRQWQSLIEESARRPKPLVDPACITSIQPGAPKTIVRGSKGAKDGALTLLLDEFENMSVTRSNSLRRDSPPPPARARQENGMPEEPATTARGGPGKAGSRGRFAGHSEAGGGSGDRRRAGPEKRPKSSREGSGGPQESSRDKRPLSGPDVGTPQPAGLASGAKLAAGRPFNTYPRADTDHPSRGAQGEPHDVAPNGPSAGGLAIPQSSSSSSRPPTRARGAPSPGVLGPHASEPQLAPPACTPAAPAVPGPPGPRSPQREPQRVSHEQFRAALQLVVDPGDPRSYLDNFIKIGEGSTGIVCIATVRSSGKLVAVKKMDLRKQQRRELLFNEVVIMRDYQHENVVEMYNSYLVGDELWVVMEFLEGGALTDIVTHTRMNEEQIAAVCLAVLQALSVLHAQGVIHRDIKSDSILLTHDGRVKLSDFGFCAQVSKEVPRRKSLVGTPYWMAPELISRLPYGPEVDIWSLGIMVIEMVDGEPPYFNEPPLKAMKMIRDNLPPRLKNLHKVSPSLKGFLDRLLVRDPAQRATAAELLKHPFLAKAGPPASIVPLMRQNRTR", "assay": "Inhibition of PAK4 (unknown origin) assessed as remaining activity at 1 uM by Kinome scan method relative to control"}, "[10]": {"biological_target": "T1, Phosphatidylinositol 4-phosphate 5-kinase type-1 gamma", "assay": "Inhibition of PIP5K1C (unknown origin) assessed as remaining activity at 1 uM by Kinome scan method relative to control"}, "[11]": {"biological_target": "cGMP-dependent protein kinase 2 (Homo sapiens) (UniProt Q13237)", "assay": "Inhibition of PRKG2 (unknown origin) assessed as remaining activity at 1 uM by Kinome scan method relative to control"}, "[12]": {"biological_target": "Macrophage colony-stimulating factor 1 receptor (Homo sapiens) (UniProt P07333)", "assay": "Inhibition of CSF1R (unknown origin) assessed as remaining activity at 1 uM by Kinome scan method relative to control", "how_it_was_run": "as §1"}, "[13]": {"biological_target": "Ephrin type-B receptor 4 (Homo sapiens) (UniProt P54760)", "assay": "Inhibition of EPHB4 (unknown origin) assessed as remaining activity at 1 uM by Kinome scan method relative to control"}, "[14]": {"biological_target": "Phosphatidylinositol 4,5-bisphosphate 3-kinase catalytic subunit gamma isoform (Homo sapiens, UniProt P48736)", "assay": "Inhibition of PIK3CG (unknown origin) assessed as remaining activity at 1 uM by Kinome scan method relative to control"}, "[15]": {"biological_target": "Interleukin-1 receptor-associated kinase 3 (Homo sapiens) (UniProt Q9Y616)", "sequence (Q9Y616 whole entry)": "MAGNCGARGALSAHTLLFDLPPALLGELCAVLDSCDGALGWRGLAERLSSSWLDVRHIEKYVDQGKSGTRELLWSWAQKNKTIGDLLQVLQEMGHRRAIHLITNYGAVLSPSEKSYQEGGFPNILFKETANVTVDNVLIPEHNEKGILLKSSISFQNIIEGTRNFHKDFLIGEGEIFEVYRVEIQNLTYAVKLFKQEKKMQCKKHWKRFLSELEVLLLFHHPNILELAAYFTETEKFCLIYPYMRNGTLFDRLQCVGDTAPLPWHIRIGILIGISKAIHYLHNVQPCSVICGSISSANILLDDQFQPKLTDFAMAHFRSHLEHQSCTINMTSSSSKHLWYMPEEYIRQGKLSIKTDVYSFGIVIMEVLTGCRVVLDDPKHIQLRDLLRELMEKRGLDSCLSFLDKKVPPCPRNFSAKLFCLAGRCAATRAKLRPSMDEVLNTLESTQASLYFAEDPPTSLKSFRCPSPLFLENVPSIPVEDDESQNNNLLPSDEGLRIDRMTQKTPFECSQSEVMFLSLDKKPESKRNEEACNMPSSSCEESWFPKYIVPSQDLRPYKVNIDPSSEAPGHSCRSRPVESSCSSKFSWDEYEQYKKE", "assay": "Inhibition of IRAK3 (unknown origin) assessed as remaining activity at 1 uM by Kinome scan method relative to control"}, "[16]": {"biological_target": "Serine/threonine-protein kinase MRCK alpha (Homo sapiens) (UniProt Q5VT25)", "sequence (Q5VT25 whole entry)": "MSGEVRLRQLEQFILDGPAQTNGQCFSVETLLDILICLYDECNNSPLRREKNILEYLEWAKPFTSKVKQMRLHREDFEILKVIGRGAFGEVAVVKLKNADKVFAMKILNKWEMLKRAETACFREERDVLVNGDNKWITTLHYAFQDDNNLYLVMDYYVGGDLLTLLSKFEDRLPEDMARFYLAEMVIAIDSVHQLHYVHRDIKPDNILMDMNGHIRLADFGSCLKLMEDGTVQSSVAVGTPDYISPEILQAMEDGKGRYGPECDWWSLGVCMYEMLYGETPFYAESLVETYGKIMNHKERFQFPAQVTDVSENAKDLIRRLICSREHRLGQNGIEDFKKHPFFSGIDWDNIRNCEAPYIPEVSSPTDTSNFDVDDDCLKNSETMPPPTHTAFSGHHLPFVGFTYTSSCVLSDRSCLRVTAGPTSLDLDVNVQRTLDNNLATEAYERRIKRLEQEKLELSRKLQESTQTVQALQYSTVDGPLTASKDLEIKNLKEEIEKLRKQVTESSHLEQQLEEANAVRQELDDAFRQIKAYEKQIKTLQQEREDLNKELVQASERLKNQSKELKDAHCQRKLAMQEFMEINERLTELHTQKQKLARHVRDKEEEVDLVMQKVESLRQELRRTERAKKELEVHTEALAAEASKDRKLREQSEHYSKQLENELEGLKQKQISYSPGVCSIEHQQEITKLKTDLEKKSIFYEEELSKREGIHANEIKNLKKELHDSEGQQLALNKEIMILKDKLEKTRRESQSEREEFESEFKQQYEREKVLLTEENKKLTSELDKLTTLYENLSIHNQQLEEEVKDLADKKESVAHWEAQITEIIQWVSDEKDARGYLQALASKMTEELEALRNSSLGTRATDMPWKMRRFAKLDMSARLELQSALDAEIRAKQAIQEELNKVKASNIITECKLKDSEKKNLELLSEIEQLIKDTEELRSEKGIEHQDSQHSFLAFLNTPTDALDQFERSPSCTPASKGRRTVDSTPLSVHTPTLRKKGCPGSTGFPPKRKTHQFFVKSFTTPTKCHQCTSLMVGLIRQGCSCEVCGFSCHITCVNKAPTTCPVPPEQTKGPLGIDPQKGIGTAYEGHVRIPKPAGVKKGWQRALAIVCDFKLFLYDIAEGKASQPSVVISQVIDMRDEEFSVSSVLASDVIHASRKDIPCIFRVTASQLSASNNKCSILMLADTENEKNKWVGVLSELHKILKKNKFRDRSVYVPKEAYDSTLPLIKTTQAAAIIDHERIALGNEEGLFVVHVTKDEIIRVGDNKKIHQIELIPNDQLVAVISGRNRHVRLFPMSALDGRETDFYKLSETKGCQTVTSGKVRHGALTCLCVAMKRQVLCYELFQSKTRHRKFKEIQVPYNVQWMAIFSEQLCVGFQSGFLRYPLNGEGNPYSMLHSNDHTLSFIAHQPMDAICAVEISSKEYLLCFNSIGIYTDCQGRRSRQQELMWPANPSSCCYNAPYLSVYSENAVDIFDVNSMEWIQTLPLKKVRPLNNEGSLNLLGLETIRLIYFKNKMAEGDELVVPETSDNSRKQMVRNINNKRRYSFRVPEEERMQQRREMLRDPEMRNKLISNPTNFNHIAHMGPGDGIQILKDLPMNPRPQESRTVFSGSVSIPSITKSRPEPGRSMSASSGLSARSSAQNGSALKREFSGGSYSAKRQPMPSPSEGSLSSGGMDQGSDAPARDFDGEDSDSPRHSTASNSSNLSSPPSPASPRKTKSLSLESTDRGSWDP", "assay": "Inhibition of MRCKA (unknown origin) assessed as remaining activity at 1 uM by Kinome scan method relative to control"}, "[17]": {"test_system": "Phosphatidylinositol 4,5-bisphosphate 3-kinase catalytic subunit alpha isoform (Homo sapiens), P42336 [E545K]", "assay": "Inhibition of PIK3CA E545K mutant (unknown origin) assessed as remaining activity at 1 uM by Kinome scan method relative to control"}, "[18]": {"biological_target": "Mitogen-activated protein kinase kinase kinase 9 (Homo sapiens) (UniProt P80192)", "assay": "Inhibition of MLK1 (unknown origin) assessed as remaining activity at 1 uM by Kinome scan method relative to control"}, "[19]": {"biological_target": "Macrophage-stimulating protein receptor (Homo sapiens) (UniProt Q04912)", "assay": "Inhibition of MST1R (unknown origin) assessed as remaining activity at 1 uM by Kinome scan method relative to control"}, "[20]": {"biological_target": "T2, Serine/threonine-protein kinase 3 (Homo sapiens, UniProt Q13188)", "T2 sequence (Q13188 whole entry)": "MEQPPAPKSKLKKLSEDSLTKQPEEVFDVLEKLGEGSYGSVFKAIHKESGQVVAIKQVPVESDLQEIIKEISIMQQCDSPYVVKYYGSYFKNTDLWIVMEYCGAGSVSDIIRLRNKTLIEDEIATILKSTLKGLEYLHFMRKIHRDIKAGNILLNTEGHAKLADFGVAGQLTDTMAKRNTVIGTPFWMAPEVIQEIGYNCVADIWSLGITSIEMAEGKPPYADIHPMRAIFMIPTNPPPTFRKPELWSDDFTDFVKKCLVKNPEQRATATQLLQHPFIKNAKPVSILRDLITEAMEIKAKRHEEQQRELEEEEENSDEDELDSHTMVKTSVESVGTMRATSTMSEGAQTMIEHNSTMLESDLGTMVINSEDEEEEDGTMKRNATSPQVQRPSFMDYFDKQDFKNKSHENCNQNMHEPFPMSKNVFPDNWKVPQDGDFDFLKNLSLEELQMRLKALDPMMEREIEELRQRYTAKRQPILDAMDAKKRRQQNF", "assay": "Inhibition of Flag-tagged full-length MST2 (unknown origin) transfected in HEK293T cells assessed as MOB1a phosphorylation level incubated for 3 hrs by immunoblot analysis"}, "[21]": {"biological_target": "Dual specificity mitogen-activated protein kinase kinase 3 (Homo sapiens) (UniProt P46734)", "sequence (P46734 whole entry)": "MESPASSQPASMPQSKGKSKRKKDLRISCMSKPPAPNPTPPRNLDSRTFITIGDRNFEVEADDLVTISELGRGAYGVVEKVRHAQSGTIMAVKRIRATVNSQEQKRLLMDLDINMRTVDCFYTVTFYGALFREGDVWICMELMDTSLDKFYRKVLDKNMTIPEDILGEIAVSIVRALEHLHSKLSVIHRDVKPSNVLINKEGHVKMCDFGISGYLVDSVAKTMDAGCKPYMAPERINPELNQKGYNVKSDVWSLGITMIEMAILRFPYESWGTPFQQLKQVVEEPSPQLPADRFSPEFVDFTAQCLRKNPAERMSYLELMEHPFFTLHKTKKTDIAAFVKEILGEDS", "assay": "Inhibition of MEK3 (unknown origin) assessed as remaining activity at 1 uM by Kinome scan method relative to control"}, "[22]": {"biological_target": "ALK tyrosine kinase receptor (Homo sapiens) (UniProt Q9UM73)", "assay": "Inhibition of ALK (unknown origin) assessed as remaining activity at 1 uM by Kinome scan method relative to control", "how_it_was_run": "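Active-site-dependent competition-binding (KINOMEscan) panel of 468 kinases, test compound at 1 μM (from a 10 mM DMSO stock). Read-out is ctrl% = (test signal − positive control signal)/(negative control signal − positive control signal) × 100. DMSO is the negative control (100%) and a control compound is the positive control (0%). Lower ctrl% means tighter binding.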"}}, "note": "Calls of active or inactive are those of the source. The rule behind the calls is not given here.", "data": [{"smiles": "CN1C(=O)c2sccc2N(C)c2nc(Nc3ccc(S(N)(=O)=O)cc3)ncc21", "values": [{"measurement": "Activity", "setting": "[1]", "value": 92, "unit": "%"}, {"measurement": "Activity", "setting": "[2]", "value": 100, "unit": "%"}, {"measurement": "Activity", "setting": "[3]", "value": "Toxic"}, {"measurement": "Activity", "setting": "[4]", "value": 97, "unit": "%"}, {"measurement": "IC50", "setting": "[5]", "value": 436, "unit": "nM"}, {"measurement": "inhibition", "setting": "HepG2", "value": "Active"}, {"measurement": "Activity", "setting": "Mus musculus", "value": "Active"}, {"measurement": "Activity", "setting": "[6]", "value": 100, "unit": "%"}, {"measurement": "Activity", "setting": "[7]", "value": 97, "unit": "%"}, {"measurement": "Activity", "setting": "[8]", "value": 100, "unit": "%"}, {"measurement": "Activity", "setting": "[9]", "value": 86, "unit": "%"}, {"measurement": "Activity", "setting": "[10]", "value": 10, "unit": "%"}, {"measurement": "Activity", "setting": "[11]", "value": 95, "unit": "%"}, {"measurement": "Activity", "setting": "[12]", "value": 86, "unit": "%"}, {"measurement": "Activity", "setting": "[13]", "value": 61, "unit": "%"}, {"measurement": "Activity", "setting": "[14]", "value": 0.15, "unit": "%"}, {"measurement": "Activity", "setting": "[15]", "value": 100, "unit": "%"}, {"measurement": "Activity", "setting": "[16]", "value": 76, "unit": "%"}, {"measurement": "Activity", "setting": "[17]", "value": 49, "unit": "%"}, {"measurement": "Activity", "setting": "[18]", "value": 100, "unit": "%"}, {"measurement": "Activity", "setting": "[19]", "value": 96, "unit": "%"}, {"measurement": "IC50", "setting": "[20]", "value": 38.1, "unit": "nM"}, {"measurement": "Activity", "setting": "[21]", "value": 66, "unit": "%"}, {"measurement": "Activity", "setting": "[22]", "value": 94, "unit": "%"}]}]}
